Compound activity: PubChem, Broad Institute
Hits are enriched below; roughly 2% of the tested compounds scored in any of these assays.
XiGFP reactiv: activators of X-chromosome reactivation in mouse fibroblasts; XiGFP mouse fibroblasts, % GFP-positive cells imaging, 3 d; cells co-treated with 5-aza-dC sensitizer; scaled so ellipticine positive control = 100%; AID 743238; activation, % at 7.58 µM; 360,000 tested, 0.055% active;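 active = mean normalized replicate activation at least 10% and every replicate at or above 10%; inconclusive = only one of the two criteria met; inactive = mean below 10% and not all replicates reach 10%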
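Assay system – SV40-immortalized XiGFP fibroblast cells, line 68-5-11 · Buffer or medium – DMEM supplemented with 5-aza-dC as sensitizing agent · Dosing – one concentration, pinned · Benchmarks – positive control ellipticine, 6 µM final · Times – 3 days compound exposure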
DENV2 CPE: inhibitors of DENV2 cytopathic effect; DENV2-infected cells, cytopathic effect rescue, plate reader; CPE inhibition, % at 9.99 µM; 350,000 tested, 1.7% active; in the data active = CPE inhibition above about 20%, passing the limit was not always enough; inconclusive = no clear call, values can overlap the other calls; tested in BHK-21 cells
FN deposition inh: fibronectin deposition inhibition; AH1F fibroblasts, Alexa488-fibronectin deposition fluorescence, overnight; inhibition, % at 12.6 µM; 350,000 tested, 0.086% active;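 active = mean inhibition across replicates of 30% or more, regardless of how many single replicates reach that level; inconclusive = mean under 30% yet at least half of replicates reach 30%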
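material = AH1F fibroblast monolayer depositing Alexa488-labelled fibronectin into matrix | amount = 10000 AH1F cells/well | buffer or medium = DMEM plus 2% serum, read in PBS | incubation = 1 h cell adhesion before compound, then overnight fibronectin incubation | detection = fluorescence at 485 nm excitation, 525 nm emission | evaluation = percent inhibition as loss of matrix-bound fibronectin fluorescence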
Casp6 inh: inhibitors of human caspase-6; purified caspase-6, Z-VEID-R110 cleavage fluorescence; P55212; inhibition, % at 12.5 µM; 350,000 tested, 0.53% active; AID 686996;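 active = mean inhibition across replicates at least about 35%, with every replicate also reaching that limit, limit read from the data; inconclusive = only one of the two criteria met; inactive = neither criterion met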
Target sequence (P55212 24-179 limits assumed): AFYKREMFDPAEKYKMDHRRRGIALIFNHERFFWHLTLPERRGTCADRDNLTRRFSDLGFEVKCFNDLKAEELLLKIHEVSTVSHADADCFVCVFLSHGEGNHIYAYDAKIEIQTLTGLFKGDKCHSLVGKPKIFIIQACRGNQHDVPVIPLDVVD
Target sequence (P55212 194-293 limits assumed): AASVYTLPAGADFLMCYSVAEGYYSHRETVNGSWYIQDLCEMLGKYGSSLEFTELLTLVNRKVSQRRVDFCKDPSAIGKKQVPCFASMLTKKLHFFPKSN
CaV13 ICDI inh: Primary screen for inhibitors of IQ motif and Ca2+-dependent inactivation inhibitor domain binding in CACNA1D, Förster resonance energy transfer in living cells, …. HEK cells, CFP/YFP FRET ICDI-IQ, plate reader, 10 min; percent FRET-ratio fall versus neutral wells. inhibition, % at 12.3 µM. 340,000 tested, 0.098% active;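 active = mean replicate inhibition of at least 30% and at least 1% of replicates passing that level; inconclusive = only one of the two criteria is met; inactive = neither criterion is met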
Each line names hits and unclear results; the compound was inactive in the other large screens; ! = not active in a repeat.

COc1ccc(S(=O)(=O)N[C@H]2C=C[C@H](CC(=O)NCCc3ccccc3)O[C@H]2CO)cc1	none (no result: FN deposition inh, CaV13 ICDI inh)
CN(C)CC(=O)N1[C@H](CO)[C@@H](c2ccc(C#CC3CCCC3)cc2)[C@@H]1C#N	DENV2 CPE 34.1 (no result: CaV13 ICDI inh)
CC(=O)N(C)C[C@H]1Oc2ccccc2C(=O)N(C)C[C@H]1C	none (no result: DENV2 CPE, Casp6 inh, CaV13 ICDI inh)
O=C(CCCN1C(=O)/C(=C\c2ccco2)SC1=S)Nc1ccc(O)cc1C(=O)O	none (no result: Casp6 inh)
COc1cccc(CNC(=O)C[C@H]2C=C[C@@H](NC(=O)C3CCC3)[C@@H](CO)O2)c1	none (no result: DENV2 CPE, FN deposition inh, Casp6 inh, CaV13 ICDI inh)
Cc1ccc(S(=O)(=O)N(C)C[C@@H]2Oc3ccc(NC(=O)c4ccncc4)cc3CC(=O)N([C@@H](C)CO)C[C@@H]2C)cc1	DENV2 CPE 57 (no result: FN deposition inh, CaV13 ICDI inh)
COc1ccc(S(=O)(=O)Nc2ccc3c(c2)C(=O)N([C@@H](C)CO)C[C@@H](C)[C@@H](CN(C)Cc2ccc4c(c2)OCO4)OCCCC[C@@H](C)O3)cc1	none (no result: CaV13 ICDI inh)
C[C@@H]1CN([C@H](C)CO)C(=O)c2cc(C#CCN(C)C)cnc2O[C@H]1CN(C)Cc1cccc(C(=O)O)c1	DENV2 CPE 30 (no result: FN deposition inh, CaV13 ICDI inh)
CO[C@@H]1CN(C)C(=O)c2cc(NC(=O)c3ccccc3F)ccc2OC[C@H](C)N(CC2CC2)C[C@@H]1C	DENV2 CPE 43 (no result: CaV13 ICDI inh)
COc1ccc2c3c(n(C)c2c1)[C@H](CO)N(Cc1cccc(F)c1)CC31CN(C)C1	none (no result: FN deposition inh, Casp6 inh, CaV13 ICDI inh)
CCOC(=O)/C=C/c1cc(F)ccc1O	DENV2 CPE 21
CC(=O)NC[C@H]1[C@H](c2ccc(-c3cccnc3)cc2)[C@@H](CO)N1C(=O)C1CC1	none (no result: FN deposition inh, CaV13 ICDI inh)
C[C@H](CO)N1C[C@H](C)[C@@H](CN(C)C(=O)Nc2ccc(C(F)(F)F)cc2)OCCCC[C@H](C)Oc2ccc(NS(=O)(=O)c3ccc(F)cc3)cc2C1=O	DENV2 CPE 94.5 (no result: CaV13 ICDI inh)
Cc1ccc(NC(=O)N2CCCC2)cc1Cl	none
C[C@@H]1CC=CC[C@@H](c2ccc3c(c2)OCO3)NC(=O)[C@H](C)N(C)C(=O)c2ccccc2O1 (mixture of isomers)	none (no result: DENV2 CPE, Casp6 inh, CaV13 ICDI inh)
CCC(=O)N1CC(=O)N2[C@@H](CO)[C@@H](c3ccc(C#CCc4ccccc4)cc3)[C@@H]2C1	none (no result: FN deposition inh, CaV13 ICDI inh)
C[C@@H]1CN([C@@H](C)CO)C(=O)c2cc(NC(=O)C3CCCCC3)ccc2O[C@H]1CN(C)Cc1ccc(-c2ccccc2)cc1	FN deposition inh 30 (no result: CaV13 ICDI inh)
O=S(=O)(NCCO)c1ccc2c(c1)Cc1cc(S(=O)(=O)NCCO)ccc1-2	none (no result: FN deposition inh)
COc1ccc(CN(C)C[C@H]2OCCCC[C@H](C)Oc3ccc(NC(=O)C4CCCCC4)cc3C(=O)N([C@@H](C)CO)C[C@H]2C)cc1	none (no result: CaV13 ICDI inh)
CO[C@H]1CN(C)C(=O)c2cc(NC(=O)c3ccccc3F)ccc2OC[C@@H](C)N(C)C[C@@H]1C	none (no result: CaV13 ICDI inh)
Cc1ccc(S(=O)(=O)N(C)C[C@@H]2Oc3ccc(NC(=O)NC4CCCCC4)cc3C(=O)N([C@H](C)CO)C[C@@H]2C)cc1	DENV2 CPE 28 (no result: FN deposition inh, CaV13 ICDI inh)
C[C@H](CO)N1C[C@H](C)[C@@H](CN(C)CC2CCCCC2)Oc2ccc(NC(=O)Nc3ccc(F)cc3)cc2C1=O	DENV2 CPE 27 (no result: FN deposition inh, CaV13 ICDI inh)
COc1ccc(Br)c2oc(SC)cc(=O)c12	DENV2 CPE 81.9
O=C(NCC(c1ccco1)N1CCN(c2ccccc2)CC1)C1CCCCC1 (stereo not drawn)	DENV2 CPE 72
O=C(C1CCCC1)N1C[C@@H]2N[C@H](C1)C2c1ccc(-c2cccc(F)c2)cc1 (stereo partly drawn)	DENV2 CPE 47.3! (no result: CaV13 ICDI inh)
COc1ccc(S(=O)(=O)Nc2ccc3c(c2)C(=O)N([C@@H](C)CO)C[C@@H](C)[C@H](CN(C)Cc2ccc4c(c2)OCO4)OCCCC[C@@H](C)O3)cc1	DENV2 CPE 56 (no result: CaV13 ICDI inh)
COCc1cccc(-c2csc(C(O)c3ccc(F)c(F)c3)n2)c1 (stereo not drawn)	none (no result: FN deposition inh)
CN1c2ccc(-c3ccccc3)cc2[C@H]2[C@H](CCN2C(=O)c2ccccn2)[C@@H]1CO	none (no result: DENV2 CPE, Casp6 inh, CaV13 ICDI inh)
Cc1cccc(-c2ccc(C3[C@@H]4CN(Cc5cccc(F)c5)C[C@H]3N4)cc2)c1 (stereo partly drawn)	none (no result: Casp6 inh, CaV13 ICDI inh)
O=C(NN1C(=O)/C(=C/C=C/c2ccco2)SC1=S)c1ccncc1	Casp6 inh 76.1
C[C@H]1CN([C@@H](C)CO)C(=O)c2cc(NC(=O)C3CC3)ccc2O[C@@H]1CN(C)C(=O)Nc1ccc(F)cc1	none (no result: FN deposition inh, CaV13 ICDI inh)
COc1ccc(OC(=O)N(C)C[C@H]2OCc3cn(nn3)CCCC(=O)N([C@H](C)CO)C[C@@H]2C)cc1	DENV2 CPE 43!
Cn1c(C(=O)N/N=C/c2ccccc2)cc2ccccc21	DENV2 CPE 88
COc1cc2sc3cc(NCCCN4CCOCC4)ccc3c(=O)c2cc1OC	none
CC1(c2nnc(Cc3ccccc3)o2)CC(c2ccc(Br)cc2)=NO1 (stereo not drawn)	none (no result: DENV2 CPE, Casp6 inh)
CC(C)NC(=O)N1C[C@@H]2[C@H](c3ccccc31)[C@H](CO)N2C(=O)c1ccc(F)cc1	none (no result: FN deposition inh, CaV13 ICDI inh)
COc1ccc(/C=C/c2nnc(NC(=O)C(C)(C)C)s2)cc1	DENV2 CPE 70.1
CC(=O)Nc1cccc2ncccc12	DENV2 CPE 32
COc1ccc2c3c([nH]c2c1)[C@H](CO)N(C(=O)NC(C)C)CC31CCN(C(=O)c2ccccn2)CC1	none (no result: FN deposition inh, CaV13 ICDI inh)
CCOc1ccccc1NC(=O)CCS(=O)(=O)c1ccc(Br)cc1	Casp6 inh 70.6
O=C(C[C@@H]1C[C@@H]2c3cc(NC(=O)NC4CCCC4)ccc3O[C@@H]2[C@@H](CO)O1)NCc1cccnc1	none (no result: CaV13 ICDI inh)
COc1ccc(NC(=O)C(F)(OC)C(F)(F)F)c(OC)c1 (stereo not drawn)	Casp6 inh 55 (no result: XiGFP reactiv, FN deposition inh)
NC(=S)NN=Cc1nccc2ccccc12	none (no result: FN deposition inh)
COc1ccc(S(=O)(=O)N2CCN(CC(=O)NC3CC3)CC2)cc1	DENV2 CPE 23.3
O=C(C=Cc1ccco1)c1ccco1	Casp6 inh 56
CCC(=O)Nc1ccc2c(c1)C(=O)N(C)[C@@H]1CC[C@H](CC(=O)NC3CCCC3)O[C@H]1CO2	DENV2 CPE 43.5 (no result: FN deposition inh, CaV13 ICDI inh)
COc1ccc(S(=O)(=O)Nc2ccc3c(c2)C(=O)N([C@@H](C)CO)C[C@H](C)[C@H](CN(C)Cc2ccc(Cl)c(Cl)c2)OCCCC[C@@H](C)O3)cc1	none (no result: FN deposition inh, Casp6 inh, CaV13 ICDI inh)
COc1ccc2c3c(n(C)c2c1)[C@@H](CO)NCC31CN(C(=O)Nc2ccc(F)cc2F)C1	none (no result: FN deposition inh, Casp6 inh, CaV13 ICDI inh)
O=C(Nc1ccc(F)c(Cl)c1)c1cc(C2CCCN(S(=O)(=O)c3cccc4cccnc34)C2)on1 (stereo not drawn)	Casp6 inh 36.4
O=C(C[C@@H]1CC[C@@H]2[C@H](COC[C@@H](O)CN2CC2CC2)O1)NCC1CC1	none (no result: CaV13 ICDI inh)
COc1ccc(NC(=O)Nc2ccc3c(c2)CC(=O)N([C@@H](C)CO)C[C@@H](C)[C@H](CN(C)C)O3)cc1	none (no result: CaV13 ICDI inh)
C[C@@H]1CCCCO[C@H](CN(C)S(=O)(=O)c2ccc(F)cc2)[C@@H](C)CN([C@H](C)CO)C(=O)c2cc(NS(C)(=O)=O)ccc2O1	none (no result: FN deposition inh, CaV13 ICDI inh)
COc1ccc2nc(SC(C)C(=O)NC3CCCC3)[nH]c2c1 (stereo not drawn)	DENV2 CPE 63.7
